Assay results taken from ChEMBL document CHEMBL3351727, “New praziquantel derivatives containing NO-donor furoxans and related furazans as active agents against Schistosoma mansoni” (Eur J Med Chem, 2014).
The source made the active and inactive calls. No cut-off for these calls is given here.

How the values were obtained:
[1] = system: Schistosoma mansoni; experiment: Antiparasitic activity against Schistosoma mansoni infected in female Swiss-Webster mouse assessed as worm killing at 50 uM after 144 hrs by stereomicroscopy
[2] = system: Schistosoma mansoni; experiment: Antiparasitic activity against Schistosoma mansoni cercariae infected in female Swiss-Webster mouse assessed as worm contraction at 50 uM after 24 to 48 hrs by stereomicroscopy; type: functional, organism-based
Procedure, shortened: (§1)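 Adult worms were washed in RPMI 1640 with 25 mM HEPES, penicillin, streptomycin and 10% FBS, then held 15–20 per well overnight at 37°C in 5% CO₂. Medium was renewed the next day. Compounds from 10 mM DMSO stocks were added at 10 or 50 μM, with equal DMSO volumes in all wells and DMSO-only negative controls. After compound removal, morphology and mobility were followed over days.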

[3] = system: Schistosoma mansoni; experiment: Antiparasitic activity against Schistosoma mansoni infected in female Swiss-Webster mouse assessed as worm killing at 10 uM after 144 hrs by stereomicroscopy
[4] = system: Schistosoma mansoni; experiment: Antiparasitic activity against Schistosoma mansoni cercariae infected in female Swiss-Webster mouse assessed as worm contraction at 10 uM after 24 to 48 hrs by stereomicroscopy; type: functional, organism-based
Procedure, shortened: as §1

[5] = target: T1, Thioredoxin glutathione reductase (Schistosoma mansoni, UniProt Q962Y6); experiment: Inhibition of Schistosoma mansoni recombinant thioredoxin glutathione reductase assessed as 5-thio-2nitrobezoic acid formation after 3 mins
T1 sequence (Q962Y6 whole entry): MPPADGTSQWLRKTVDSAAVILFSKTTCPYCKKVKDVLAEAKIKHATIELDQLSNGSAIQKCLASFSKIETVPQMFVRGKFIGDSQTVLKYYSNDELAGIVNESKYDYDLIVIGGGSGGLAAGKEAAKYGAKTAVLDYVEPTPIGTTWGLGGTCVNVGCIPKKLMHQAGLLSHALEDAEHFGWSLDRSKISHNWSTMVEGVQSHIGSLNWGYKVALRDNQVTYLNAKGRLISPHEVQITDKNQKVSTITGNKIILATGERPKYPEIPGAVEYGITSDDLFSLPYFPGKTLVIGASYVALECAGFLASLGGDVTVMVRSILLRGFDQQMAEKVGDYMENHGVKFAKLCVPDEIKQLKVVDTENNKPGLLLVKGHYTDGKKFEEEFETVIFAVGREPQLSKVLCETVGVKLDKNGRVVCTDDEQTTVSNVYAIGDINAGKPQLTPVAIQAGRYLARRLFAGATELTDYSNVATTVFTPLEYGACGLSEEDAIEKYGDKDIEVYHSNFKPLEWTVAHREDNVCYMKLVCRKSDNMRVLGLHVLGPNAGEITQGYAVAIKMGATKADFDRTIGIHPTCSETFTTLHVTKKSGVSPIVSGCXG

[6] = Induction of NO release in pH 7.4 buffer solution at 5:1 excess of L-cysteine after 1 hr incubation by Griess assay; type: physicochemical; conditions: pH 7.4, 1 h
Procedure, shortened: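 Compound was incubated 1 hr at 37 °C in pH 7.4 buffer with a 5:1 molar excess of L-cysteine. Nitrite was measured by Griess reaction and reported as % NO₂⁻ (mol/mol) ± SE.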

[7] = system: Schistosoma mansoni; experiment: Antiparasitic activity against Schistosoma mansoni infected in female Swiss-Webster mouse assessed as worm killing at 10 uM after 48 hrs by stereomicroscopy; type: functional
Procedure, shortened: (§2)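 Adult S. mansoni worms were washed in complete RPMI 1640 with 25 mM HEPES, penicillin, streptomycin and 10% FBS. They were held 15–20 per well overnight at 37°C in 5% CO₂, then moved to fresh medium. Compounds from 10 mM DMSO stocks were added to final 10 or 50 μM. Controls received an equal volume of DMSO, and worm death was scored.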

[8] = system: Schistosoma mansoni; experiment: Antiparasitic activity against Schistosoma mansoni infected in female Swiss-Webster mouse assessed as worm killing at 50 uM after 48 hrs by stereomicroscopy; type: functional
Procedure, shortened: as §2

[9] = system: Schistosoma mansoni; experiment: Antiparasitic activity against Schistosoma mansoni cercariae infected in female Swiss-Webster mouse assessed as male worm contraction at 50 uM after 24 to 48 hrs by stereomicroscopy; type: functional, organism-based
Procedure, shortened: as §1

[10] = system: Schistosoma mansoni; experiment: Antiparasitic activity against Schistosoma mansoni infected in female Swiss-Webster mouse assessed as worm killing at 50 uM after 24 hrs by stereomicroscopy; type: functional, organism-based
Procedure, shortened: as §1

[11] = system: Schistosoma mansoni; experiment: Antiparasitic activity against Schistosoma mansoni cercariae infected in female Swiss-Webster mouse assessed as female worm contraction at 10 uM after 24 to 48 hrs by stereomicroscopy; type: functional, organism-based
Procedure, shortened: as §1

[12] = system: Schistosoma mansoni; experiment: Antiparasitic activity against Schistosoma mansoni infected in female Swiss-Webster mouse assessed as worm killing at 50 uM after 72 hrs by stereomicroscopy; type: functional, organism-based
Procedure, shortened: as §1

[13] = system: Schistosoma mansoni; experiment: Antiparasitic activity against Schistosoma mansoni infected in female Swiss-Webster mouse assessed as worm killing at 10 uM after 96 hrs by stereomicroscopy; type: functional, organism-based
Procedure, shortened: as §1

Which results are given for O=C(C1CCCCC1)N1CC(=O)N2CCc3ccccc3C2C1 (racemic) [PRAZIQUANTEL]?
Activity [1]: 40%; Activity [2]: Active; Activity [3]: 15%; Activity [4]: Active; IC50 [5]: Not Active

With NC(=O)c1c(COc2ccc3c(c2)C2CN(C(=O)C4CCCCC4)CC(=O)N2CC3)no[n+]1[O-] (stereo not given) as the molecule, how does the Activity [2] read?
The Activity was “inactive”.

What about the Activity [6] of the same molecule?
The Activity was 1.1%.

And the Activity [7]?
Its Activity is “inactive”.

And the Activity [8]?
Its Activity is “inactive”.

What about the Activity [4] of the same molecule?
The Activity was “inactive”.

What about the IC50 ([5]; read-out: IC50) of the same molecule?
The IC50 was 83 nM.

For O=C(C1CCCCC1)N1CC(=O)N2CCc3ccc(OCCCOc4no[n+]([O-])c4S(=O)(=O)c4ccccc4)cc3C2C1 (stereo not given), which Activity [9] is on record?
The Activity was “Active”.

What about the Activity [6] of the same molecule?
The Activity was 15.7%.

And the Activity [7]?
Its Activity is “Active”.

And the Activity [4]?
The Activity was “inactive”.

What about the Activity [10] of the same molecule?
The Activity was “Active”.

And the IC50 ([5]; read-out: IC50)?
Its IC50 is 8500 nM.

What does the source list for NC(=O)c1nonc1COc1ccc2c(c1)C1CN(C(=O)C3CCCCC3)CC(=O)N1CC2 (stereo not given)?
Activity [2]: inactive; Activity [7]: inactive; Activity [8]: inactive; Activity [4]: inactive; IC50 ([5]; read-out: IC50): > 50000 nM

What does the source list for NC(=O)c1c(C(=O)N2CC(=O)N3CCc4ccccc4C3C2)no[n+]1[O-] (stereo not given)?
Activity [1]: 80%; Activity [2]: Active; Activity [6]: 1.8%; Activity [3]: 30%; Activity [4]: Active; IC50 ([5]; read-out: IC50): 10 nM

Which Activity [1] does the source give for NC(=O)c1nonc1C(=O)N1CC(=O)N2CCc3ccccc3C2C1 (stereo not given) here?
Its Activity is 23%.

What about the Activity [2] of the same molecule?
Its Activity is “Active”.

What about the Activity [3] of the same molecule?
The Activity was 23%.

And the Activity [4]?
Its Activity is “Active”.

And the IC50 ([5]; read-out: IC50)?
Its IC50 is greater than 50000 nM.

With N#Cc1c(C(=O)N2CC(=O)N3CCc4ccccc4C3C2)no[n+]1[O-] (stereo not given) as the molecule, how does the Activity [2] read?
Its Activity is “Active”.

And the Activity [6]?
Its Activity is 56.2%.

What about the Activity [11] of the same molecule?
Its Activity is “Active”.

What about the Activity [3] of the same molecule?
The Activity was 30%.

What about the IC50 ([5]; read-out: IC50) of the same molecule?
Its IC50 is 316 nM.

And the Activity [12]?
Its Activity is “Active”.

With COC(=O)c1nonc1C(=O)N1CC(=O)N2CCc3ccccc3C2C1 (stereo not given) as the molecule, how does the Activity [1] read?
The Activity was 18%.

What about the Activity [2] of the same molecule?
Its Activity is “Active”.

What about the Activity [3] of the same molecule?
Its Activity is 15%.

And the Activity [4]?
The Activity was “Active”.

What about the IC50 ([5]; read-out: IC50) of the same molecule?
Its IC50 is greater than 50000 nM.

Which Activity [2] does the source give for O=C(C1CCCCC1)N1CC(=O)N2CCc3ccc(OCCCOc4nonc4S(=O)(=O)c4ccccc4)cc3C2C1 (stereo not given) here?
The Activity was “Active”.

What about the Activity [7] of the same molecule?
Its Activity is “inactive”.

What about the Activity [8] of the same molecule?
Its Activity is “inactive”.

What about the Activity [4] of the same molecule?
The Activity was “Active”.

What about the IC50 ([5]; read-out: IC50) of the same molecule?
Its IC50 is greater than 50000 nM.

With N#Cc1nonc1COc1ccc2c(c1)C1CN(C(=O)C3CCCCC3)CC(=O)N1CC2 (stereo not given) as the molecule, how does the Activity [2] read?
The Activity was “Active”.

And the Activity [7]?
Its Activity is “inactive”.

What about the Activity [8] of the same molecule?
The Activity was “inactive”.

And the Activity [4]?
The Activity was “inactive”.

And the IC50 ([5]; read-out: IC50)?
Its IC50 is greater than 50000 nM.

Which Activity [1] does the source give for N#Cc1nonc1C(=O)N1CC(=O)N2CCc3ccccc3C2C1 (stereo not given) here?
Its Activity is 25%.

What about the Activity [2] of the same molecule?
Its Activity is “Active”.

What about the Activity [3] of the same molecule?
Its Activity is 20%.

What about the Activity [4] of the same molecule?
Its Activity is “Active”.

And the IC50 ([5]; read-out: IC50)?
The IC50 was greater than 50000 nM.

Which Activity [2] does the source give for N#Cc1c(COc2ccc3c(c2)C2CN(C(=O)C4CCCCC4)CC(=O)N2CC3)no[n+]1[O-] (stereo not given) here?
Its Activity is “Active”.

What about the Activity [6] of the same molecule?
Its Activity is 33.8%.

And the Activity [7]?
Its Activity is “inactive”.

What about the Activity [4] of the same molecule?
The Activity was “inactive”.

What about the Activity [10] of the same molecule?
The Activity was “Active”.

And the IC50 ([5]; read-out: IC50)?
The IC50 was 350 nM.

With COC(=O)c1c(C(=O)N2CC(=O)N3CCc4ccccc4C3C2)no[n+]1[O-] (stereo not given) as the molecule, how does the Activity [1] read?
Its Activity is 50%.

And the Activity [2]?
The Activity was “Active”.

What about the Activity [6] of the same molecule?
The Activity was less than 1%.

What about the Activity [3] of the same molecule?
The Activity was 23%.

What about the Activity [4] of the same molecule?
The Activity was “Active”.

What about the IC50 ([5]; read-out: IC50) of the same molecule?
The IC50 was 148 nM.

What does the source list for N#Cc1c(-c2ccccc2)no[n+]1[O-] [FUROXAN]?
Activity [2]: inactive; Activity [13]: Active; Activity [4]: inactive; Activity [10]: Active
